Values after ≈ are worked out from the molar mass of the structure shown. Active and inactive are the calls of the source. The rule behind the calls is not given here.
Tested on: not listed separately
Test: (§1) Inhibition of Candida albicans secreted aspartic protease
Summary of the method: (§2)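 Candida albicans secreted aspartic protease (SAP) inhibition assay run by the earlier published method. Aspartic protease inhibitor pepstatin A served as positive control. Activity is reported as IC50 in µg/mL.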

| IC50 [mg/L] | SMILES |
| --- | --- |
| 20 (≈ 38.3 µM) | C[C@@]12CC[C@@H]3[C@](C)(CC[C@H](O)[C@]3(C)C(=O)O)[C@H]1CC[C@@H]1[C@@]3(C)CC[C@@H](O)[C@](C)(CO)[C@@H]3C[C@H](O)[C@@]1(O)C2 [LYCERNUIC ACID C] |
| 0.0015 (≈ 0.00219 µM) | CC(C)CC(=O)N[C@H](C(=O)N[C@H](C(=O)N[C@@H](CC(C)C)[C@@H](O)CC(=O)N[C@@H](C)C(=O)N[C@@H](CC(C)C)[C@@H](O)CC(=O)O)C(C)C)C(C)C [PEPSTATIN] |
| 8.5 (≈ 11.7 µM) | O=C(/C=C/c1ccc(O)cc1)OC[C@H]1O[C@@H](Oc2ccc(-c3cc(=O)c4c(O)cc(O)cc4o3)cc2)[C@H](OC(=O)/C=C/c2ccc(O)cc2)[C@@H](O)[C@@H]1O |

Tested on: Candida albicans
Test: as §1
Summary of the method: as §2

| SMILES | Activity |
| --- | --- |
| CC(=O)OC[C@]1(C)[C@@H]2C[C@H](OC(C)=O)[C@@]3(O)C[C@]4(C)CC[C@@H]5[C@](C)(CC[C@H](OC(C)=O)[C@]5(C)C(=O)O)[C@H]4CC[C@@H]3[C@@]2(C)CC[C@H]1OC(C)=O | inactive |
| CC(=O)O[C@H]1CC[C@@]2(C)[C@@H](CC[C@@]3(C)C[C@@]4(O)[C@H](O)C[C@H]5C(C)(C)[C@H](OC(C)=O)CC[C@]5(C)[C@H]4CC[C@@H]32)[C@@]1(C)C(=O)O | inactive |
| CC(=O)O[C@H]1CC[C@@]2(C)[C@@H](CC[C@@]3(C)CC4=C(CC[C@@H]32)[C@@]2(C)CC[C@@H](OC(C)=O)C(C)(C)[C@@H]2CC4)[C@@]1(C)C(=O)O | inactive |
| CC(=O)O[C@H]1CC[C@@]2(C)[C@@H](CC[C@@]3(C)C[C@@]4(O)[C@H](CC[C@@H]32)[C@@]2(C)CC[C@@H](OC(C)=O)C(C)(C)[C@@H]2C[C@@H]4O)[C@@]1(C)C(=O)O | inactive |
| CC(=O)O[C@H]1CC[C@@]2(C)[C@@H](CC[C@@]3(C)C[C@@]4(O)CC[C@H]5C(C)(C)[C@H](OC(C)=O)CC[C@]5(C)[C@H]4CC[C@@H]32)[C@@]1(C)C(=O)O | inactive |
| CC1(C)[C@H](O)CC[C@]2(C)[C@H]3CC[C@H]4[C@@](C)(CC[C@@H]5[C@]4(C)CC[C@H](O)[C@]5(C)C(=O)O)C[C@]3(O)[C@@H](O)C[C@@H]12 | inactive |
| CC(=O)O[C@H]1CC[C@@]2(C)[C@@H](CC[C@@]3(C)CC4=CC[C@H]5C(C)(C)[C@H](OC(C)=O)CC[C@]5(C)[C@H]4CC[C@@H]32)[C@@]1(C)C(=O)O | inactive |
| CC1(C)[C@H](O)CC[C@@]2(C)[C@H]1CC[C@]1(O)C[C@]3(C)CC[C@@H]4[C@](C)(CC[C@H](O)[C@]4(C)C(=O)O)[C@H]3CC[C@@H]12 | inactive |

Further lines, results first:

| Activity | SMILES |
| --- | --- |
| inactive | CC1(C)[C@H](O)CC[C@]2(C)[C@H]3CC[C@H]4[C@@](C)(CC[C@@H]5[C@]4(C)CC[C@@H](O)[C@]5(C)CO)CC3=CC(=O)[C@@H]12 |
| inactive | CC1(C)[C@H](O)CC[C@]2(C)[C@H]3CC[C@H]4[C@@](C)(CC[C@@H]5[C@]4(C)CC[C@H](O)[C@]5(C)C(=O)O)CC3=CC[C@@H]12 |
| inactive | CC1(C)[C@@H](O)CC[C@@]2(C)[C@H]1CC[C@@]1(C)CC3=CC[C@H]4C(C)(C)[C@@H](O)CC[C@]4(C)[C@H]3CC[C@@H]12 |
| inactive | COC(=O)[C@@]1(C)[C@H](O)CC[C@@]2(C)[C@H]1CC[C@@]1(C)CC3=CC(=O)[C@@H]4[C@](C)(CC[C@@H](O)[C@]4(C)CO)[C@H]3CC[C@@H]12 |
| inactive | C[C@@]12CC[C@@H]3[C@](C)(CC[C@H](O)[C@]3(C)C(=O)O)[C@H]1CC[C@H]1C(=CC[C@@H]3[C@]1(C)CC[C@@H](O)[C@]3(C)CO)C2 |
| inactive | COC(=O)[C@]1(C)[C@@H]2CC[C@@]3(C)CC4=CC(=O)[C@@H]5[C@](C)(CC[C@@H](O)[C@]5(C)CO)[C@H]4CC[C@@H]3[C@@]2(C)CC[C@@H]1O |
| inactive | CC1(C)[C@@H](O)CC[C@@]2(C)[C@H]1CC[C@@]1(C)CC3=CC[C@H]4C(C)(C)[C@H](O)CC[C@]4(C)[C@H]3CC[C@@H]12 |

Source: ChEMBL document CHEMBL1150111, “Natural products inhibiting Candida albicans secreted aspartic proteases from Lycopodium cernuum” (J Nat Prod, 2002)
